In ChEMBL document CHEMBL3526048, “In vitro metabolism of rivoglitazone, a novel peroxisome proliferator-activated receptor γ agonist, in rat, monkey, and human liver microsomes and freshly isolated hepatocytes” (Drug Metab Dispos, 2011) one finds Drug metabolism data, which are given here for two compounds.

Data set [1] in a line: Drug metabolism in cynomolgus monkey liver microsomes assessed as formation of 3-(4-((6-methoxy-1-methyl-1H-benzo[d]imidazol-2-yl)methoxy)phenyl)-2-(methylsulfonyl)propanamide at 20 uM after 2 hrs by radio-HPLC/LC-MS/MS analysis in presence of NADPH-generating system/SAM. Format: ADME, Macaca fascicularis.
Data set [2] has as its target T1, Cytochrome P450 2C9 (Homo sapiens, UniProt P11712). As to the kind of experiment: Activity of human CYP2C9 expressed in microsomes isolated from baculovirus infected insect cell assessed as enzyme-mediated 3-(4-((6-methoxy-1-methyl-1H-benzo[d]imidazol-2-yl)methoxy)phenyl)-2-(methylsulfinyl)propanamide formation at 20 uM after 2 hrs by radio-HPLC/LC-MS/MS analysis in presence of NADPH-generating system/SAM. Type of data set: ADME.

The next data set concerns the target T2, Cytochrome P450 2C8 (Homo sapiens, UniProt P10632).
T2 sequence (P10632 whole entry): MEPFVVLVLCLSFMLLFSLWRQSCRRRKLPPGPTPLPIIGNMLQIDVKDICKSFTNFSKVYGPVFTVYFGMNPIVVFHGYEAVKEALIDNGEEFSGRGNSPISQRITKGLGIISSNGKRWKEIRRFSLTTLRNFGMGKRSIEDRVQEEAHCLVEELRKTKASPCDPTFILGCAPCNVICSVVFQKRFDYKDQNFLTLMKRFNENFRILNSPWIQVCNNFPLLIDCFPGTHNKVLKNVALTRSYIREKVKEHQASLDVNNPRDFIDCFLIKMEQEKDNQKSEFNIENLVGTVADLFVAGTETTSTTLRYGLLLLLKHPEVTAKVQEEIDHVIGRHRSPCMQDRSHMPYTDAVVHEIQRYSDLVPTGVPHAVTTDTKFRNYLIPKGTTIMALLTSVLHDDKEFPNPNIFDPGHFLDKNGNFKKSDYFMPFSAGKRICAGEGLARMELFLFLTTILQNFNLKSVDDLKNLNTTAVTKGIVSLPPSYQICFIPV
As to the kind of experiment: Activity of human CYP2C8 expressed in microsomes isolated from baculovirus infected insect cell assessed as enzyme-mediated (2S,3S,4S,5R,6R)-6-((1-carboxy-2-(4-((6-methoxy-1-methyl-1H-benzo[d]imidazol-2-yl)methoxy)phenyl)ethylthio)carbonylamino)-3,4,5-trihydroxytetrahydro-2H-pyran-2-carboxylic acid formation at 20 uM after 2 hrs by radio-HPLC/LC-MS/MS analysis in presence of NADPH-generating system/SAM. Type of data set: ADME.

Data set [3] has as its target T1, Cytochrome P450 2C9. As to the kind of experiment: Activity of human CYP2C9 expressed in microsomes isolated from baculovirus infected insect cell assessed as enzyme-mediated 2-((4-((2,4-dioxothiazolidin-5-yl)methyl)phenoxy)methyl)-1-methyl-1H-benzo[d]imidazol-6-yl hydrogen sulfate formation at 20 uM after 2 hrs by radio-HPLC/LC-MS/MS analysis. Format: ADME. The gist of the method: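 Baculovirus-insect-cell microsomes expressing the human CYP (1 mg/ml protein) were incubated with [14C]rivoglitazone (20 μM) in 50 mM potassium phosphate (pH 7.4) or 100 mM Tris-HCl (pH 7.5) with an NADPH-generating system (2 mM NADP+, 20 mM glucose 6-phosphate, 2 units/ml G6PDH, 10 mM MgCl2) for 2 h at 37°C. Insect-cell control supersomes served as the control. Reactions were stopped with acetonitrile, and the concentrated supernatants were analysed by radio-HPLC, LC-MS and LC-MS/MS.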

The nature of data set [4]: Drug metabolism in rat hepatocytes assessed as formation of 2-mercapto-3-(4-((6-methoxy-1-methyl-1H-benzo[d]imidazol-2-yl)methoxy)phenyl)propanamide at 30 uM after 3 hrs by radio-HPLC/LC-MS/MS analysis in presence of NADPH-generating system and NADPH-generating system/SAM. Format: ADME, cell-based, Hepatocyte.
The nature of data set [5]: Drug metabolism in monkey hepatocytes assessed as formation of 5-hydroxy-5-(4-((6-methoxy-1-methyl-1H-benzo[d]imidazol-2-yl)methoxy)benzyl)thiazolidine-2,4-dione at 30 uM after 3 hrs by radio-HPLC/LC-MS/MS analysis in presence of NADPH-generating system and NADPH-generating system/SAM. The note with it: cynomolgus monkey.
For data set [6], the target named is T3, Cytochrome P450 2D6 (Homo sapiens, UniProt P10635). As to the kind of experiment: Activity of human CYP2D6 expressed in microsomes isolated from baculovirus infected insect cell assessed as enzyme-mediated 5-(4-((6-hydroxy-1-methyl-1H-benzo[d]imidazol-2-yl)methoxy)benzyl)thiazolidine-2,4-dione formation at 20 uM after 2 hrs by radio-HPLC/LC-MS/MS analysis in presence of NADPH-generating system and NADPH-generating system/SAM. Type of data set: ADME.

Another data set relates to Liver microsome. Briefly: Drug metabolism in Sprague-Dawley rat liver microsomes assessed as formation of 5-(4-((6-methoxy-1H-benzo[d]imidazol-2-yl)methoxy)benzyl)thiazolidine-2,4-dione at 20 uM after 2 hrs by radio-HPLC/LC-MS/MS analysis in presence of NADPH-generating system and NADPH-generating system/SAM. Type of data set: ADME.
The target of data set [7] is T3, Cytochrome P450 2D6. As to the kind of experiment: Activity of human CYP2D6 expressed in microsomes isolated from baculovirus infected insect cell assessed as enzyme-mediated 3-(4-((6-methoxy-1-methyl-1H-benzo[d]imidazol-2-yl)methoxy)phenyl)-2-(methylsulfinyl)propanamide formation at 20 uM after 2 hrs by radio-HPLC/LC-MS/MS analysis in presence of NADPH-generating system/SAM. Type of data set: ADME.

Data set [8] can be described thus: Drug metabolism in monkey hepatocytes assessed as formation of 5-(4-((6-methoxy-1H-benzo[d]imidazol-2-yl)methoxy)benzyl)thiazolidine-2,4-dione at 30 uM after 3 hrs by radio-HPLC/LC-MS/MS analysis in presence of NADPH-generating system and NADPH-generating system/SAM. The note with it: cynomolgus monkey.
The nature of data set [9]: Drug metabolism in cynomolgus monkey liver microsomes assessed as formation of 2-mercapto-3-(4-((6-methoxy-1-methyl-1H-benzo[d]imidazol-2-yl)methoxy)phenyl)propanamide at 20 uM after 2 hrs by radio-HPLC/LC-MS/MS analysis in presence of NADPH-generating system and NADPH-generating system/SAM. Type of data set: ADME, Macaca fascicularis.
In data set [10] the target is T3, Cytochrome P450 2D6. Briefly: Activity of human CYP2D6 expressed in microsomes isolated from baculovirus infected insect cell assessed as enzyme-mediated 5-hydroxy-5-(4-((6-methoxy-1-methyl-1H-benzo[d]imidazol-2-yl)methoxy)benzyl)thiazolidine-2,4-dione formation at 20 uM after 2 hrs by radio-HPLC/LC-MS/MS analysis in presence of NADPH-generating system and NADPH-generating system/SAM. Type of data set: ADME.

A further data set concerns the target Cytochrome P450 2C19 (Homo sapiens, UniProt P33261). As to the kind of experiment: Activity of human CYP2C19 expressed in microsomes isolated from baculovirus infected insect cell assessed as enzyme-mediated compound formation treated with [14C]-rivoglitazone at 20 uM after 2 hrs by radio-HPLC/LC-MS/MS analysis in presence of NADPH-generating system. Type of data set: ADME. The gist of the method: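 Baculovirus/insect-cell microsomes expressing single human CYPs, 1 mg/ml protein, with 50 mM potassium phosphate (pH 7.4) or 100 mM Tris-HCl (pH 7.5). NADPH-generating system: 2 mM NADP⁺, 20 mM glucose 6-phosphate, 2 units/ml G6PDH, 10 mM MgCl₂. [¹⁴C]rivoglitazone at 20 μM, 2 h at 37°C with shaking. Control used insect-cell control supersomes. Stopped with acetonitrile; supernatant concentrated under nitrogen; metabolites analysed by radio-HPLC, LC-MS and LC-MS/MS.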

T3 sequence (P10635 whole entry): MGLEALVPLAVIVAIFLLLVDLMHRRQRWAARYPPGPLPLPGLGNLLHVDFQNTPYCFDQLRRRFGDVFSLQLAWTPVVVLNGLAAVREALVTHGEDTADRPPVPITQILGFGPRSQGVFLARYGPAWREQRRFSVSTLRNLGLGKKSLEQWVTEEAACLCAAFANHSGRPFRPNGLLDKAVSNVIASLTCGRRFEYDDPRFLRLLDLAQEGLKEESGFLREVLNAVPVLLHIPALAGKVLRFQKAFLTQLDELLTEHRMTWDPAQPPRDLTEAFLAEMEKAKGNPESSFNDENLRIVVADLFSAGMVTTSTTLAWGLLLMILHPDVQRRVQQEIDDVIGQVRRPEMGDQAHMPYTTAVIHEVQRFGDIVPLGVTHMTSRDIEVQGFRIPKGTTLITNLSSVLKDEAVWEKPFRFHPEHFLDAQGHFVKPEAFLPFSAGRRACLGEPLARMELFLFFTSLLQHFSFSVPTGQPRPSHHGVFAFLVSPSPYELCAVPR
T1 sequence (P11712 whole entry): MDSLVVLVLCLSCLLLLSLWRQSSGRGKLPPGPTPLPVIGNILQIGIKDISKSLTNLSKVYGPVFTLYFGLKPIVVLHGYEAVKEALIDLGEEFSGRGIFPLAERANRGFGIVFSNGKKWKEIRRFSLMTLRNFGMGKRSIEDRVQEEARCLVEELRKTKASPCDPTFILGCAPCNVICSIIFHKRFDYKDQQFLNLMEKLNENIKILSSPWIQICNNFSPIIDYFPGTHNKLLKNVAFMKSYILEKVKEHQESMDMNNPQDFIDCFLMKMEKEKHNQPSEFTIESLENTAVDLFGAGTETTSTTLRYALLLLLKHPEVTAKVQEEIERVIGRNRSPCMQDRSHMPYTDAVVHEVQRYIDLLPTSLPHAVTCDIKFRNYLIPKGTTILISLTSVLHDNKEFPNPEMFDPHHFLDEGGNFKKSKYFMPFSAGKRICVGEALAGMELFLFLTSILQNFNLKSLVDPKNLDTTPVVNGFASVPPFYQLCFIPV
Cytochrome P450 2C19, sequence (P33261 whole entry): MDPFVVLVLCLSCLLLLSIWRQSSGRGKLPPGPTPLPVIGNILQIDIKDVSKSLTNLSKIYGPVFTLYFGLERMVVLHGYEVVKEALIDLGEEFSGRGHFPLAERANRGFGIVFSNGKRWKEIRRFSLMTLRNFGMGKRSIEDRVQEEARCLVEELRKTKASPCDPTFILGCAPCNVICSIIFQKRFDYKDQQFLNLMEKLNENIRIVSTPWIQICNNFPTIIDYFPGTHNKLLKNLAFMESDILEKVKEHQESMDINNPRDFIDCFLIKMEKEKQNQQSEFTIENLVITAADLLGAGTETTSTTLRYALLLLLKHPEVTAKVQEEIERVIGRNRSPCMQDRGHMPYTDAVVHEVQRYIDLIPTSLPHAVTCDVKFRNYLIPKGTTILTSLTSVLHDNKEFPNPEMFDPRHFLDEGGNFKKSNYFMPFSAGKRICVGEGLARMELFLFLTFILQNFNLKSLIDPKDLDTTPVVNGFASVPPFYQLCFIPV

As to `COc1ccc2nc(COc3ccc(C[14CH]4SC(=O)NC4=O)cc3)n(C)c2c1.Cl` (racemic), the Drug metabolism result in [1] is on record as “metabolite_detected”; on Cytochrome P450 2C9 [2], “metabolite_not_detected”; on Cytochrome P450 2C8 it was “metabolite_not_detected”; on Cytochrome P450 2C9 [3] it was “metabolite_not_detected”; in data set [4], “metabolite_not_detected”; in data set [5], “metabolite_detected”. The Drug metabolism result on Cytochrome P450 2D6 [6] is on record as “metabolite_detected”; in the data set on Liver microsome it was “metabolite_detected”; at Cytochrome P450 2D6 [7], “metabolite_not_detected”; in [8], “metabolite_not_detected”; in data set [9], “metabolite_detected”; on Cytochrome P450 2D6 [10] it was “metabolite_detected”.
For `COc1ccc2nc(COc3ccc(CC(S)C(=O)O)cc3)n(C)c2c1` (stereo not drawn), the Drug metabolism result at Cytochrome P450 2C19 is reported as “metabolite_detected”.
